From ChEMBL document CHEMBL1126826, “2'-(Trimethylammonio)ethyl 4-(hexadecyloxy)-3(S)-methoxybutanephosphonate: a novel potent antineoplastic agent” (J Med Chem, 1993)
Values joined by “and” are separate entries in the source; they are usually repeats but may differ in a detail not shown here. Equal values may be shown once.

How the values were obtained:
[1] = Effect on […] cell growth expressed as percent number of colonies compared to control at a concentration of 1.2 uM; assay type: functional, Mus musculus
How it was run: (§1)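 WEHI-3B murine cells grown in methyl cellulose/RPMI colony (clonogenic) assay with compound at a range of concentrations for 5 days in 60-mm dishes. Colonies counted after 5 days and expressed as percentage of untreated control colonies. Mean of three experiments run in triplicate ± SD. IC50 taken from the concentration-response.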

[2] = Effect on […] cell growth expressed as percent number of colonies compared to control at a concentration of 5 uM; assay type: functional, Mus musculus; how it was run: as §1
[3] = Compounds were evaluated for antineoplastic activity against […] cells using clonogenic assays.; assay type: functional, cell-based; details: Mus musculus; how it was run: as §1
[4] = Effect on […] cell growth expressed as percent number of colonies compared to control at a concentration of 10 uM; assay type: functional, Mus musculus; how it was run: as §1
[5] = Effect on […] cell growth expressed as percent number of colonies compared to control at a concentration of 2.5 uM; assay type: functional, Mus musculus; how it was run: as §1
[6] = Effect on […] cell growth expressed as percent number of colonies compared to control at a concentration of 20 uM; assay type: functional, Mus musculus; how it was run: as §1
[7] = Effect on […] cell growth expressed as percent number of colonies compared to contro at a concentration of 5 uM; assay type: functional, Mus musculus; how it was run: as §1
[8] = Effect on […] cell growth expressed as percent number of colonies compared to contro at a concentration of 0.6 uM; assay type: functional, cell-based; details: Mus musculus; how it was run: as §1
[9] = Effect on […] cell growth expressed as percent number of colonies compared to contro at a concentration of 1.2 uM; assay type: functional, Mus musculus; how it was run: as §1
[10] = Effect on […] cell growth expressed as percent number of colonies compared to contro at a concentration of 2.5 uM; assay type: functional, Mus musculus; how it was run: as §1
[11] = Compounds were evaluated for antineoplastic activity against […] cells using clonogenic assays; assay type: functional, cell-based; details: Mus musculus; how it was run: as §1
[12] = Effect on […] cell growth expressed as percent number of colonies compared to contro at a concentration of 10 uM; assay type: functional, Mus musculus; how it was run: as §1
[13] = Effect on […] cell growth expressed as percent number of colonies compared to contro at a concentration of 20 uM; assay type: functional, Mus musculus; how it was run: as §1

| SMILES | Control [1] [%] | Control [2] | IC50 [3] [nM] | Control [4] [%] | Control [5] [%] | Control [6] [%] | Control [7] [%] | percent of control colonies [8] [%] | Control [9] [%] | Control [10] [%] | IC50 [11] [nM] | Control [12] [%] | Control [13] [%] |
| --- | --- | --- | --- | --- | --- | --- | --- | --- | --- | --- | --- | --- | --- |
| CCCCCCCCCCCCCCCCOC[C@H](CCP(=O)([O-])OCC[N+](C)(C)C)OC | 95 | 58% and 48% | 2500 | 30 | 88 | 32 | – | – | – | – | – | – | – |
| CCCCCCCCCCCCCCCCCCOCC(COP(=O)([O-])OCC[N+](C)(C)C)OC (stereo not drawn) [EDELFOSINE] | – | – | – | – | – | – | 48 | 105 | 91 | 68 | 2500 | 36 | 30 |
